Test [1] addresses T1, human SERT (Homo sapiens, UniProt P31645). Kind of test: Uptake inhibition in HEK-293 cells expressing human SERT. In kind it is cell-based.
Test [2] concerns the target T2, SERT (Rattus norvegicus, UniProt P31652). Kind of test: Release of [3H]5-HT from rat brain synaptosomes. It counts as biochemical.
Test [3] deals with T1, human SERT. Kind of test: Efflux. In kind it is cell-based. The settings on record: HEK-293 human SERT; for [3H]5-HT efflux at SERT: 10 μM drug; for effect of monensin on drug-evoked [3H]5-HT efflux at SERT: 10 μM drug plus 10 μM monensin. Summed up:
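HEK-293 cells stably expressing YFP-tagged human SERT, seeded at 40,000 cells/well on poly-D-lysine-coated coverslips. Preloaded with 0.3 μM radiolabelled substrate for 20 min at 37 °C, then superfused at 25 °C, 0.7 mL/min, with Krebs Ringer HEPES (pH 7.4). Fractions collected every 2 min. After a 40-min washout baseline, 10 μM test compound was added alone or with 10 μM monensin. Cells were lysed in 1% SDS and counted by scintillation. Analysis: two-way ANOVA with Tukey; n=3, triplicate.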

Test [4] concerns the target T3, DAT (Rattus norvegicus, UniProt P23977). Kind of test: Release of [3H]MPP+ from rat brain synaptosomes. It counts as biochemical. The settings on record: 0.1 nM to 10 μM. The method in brief: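 Crude synaptosomes were prepared from rat caudate: homogenized in ice-cold 10% sucrose, spun at 1000 g for 10 min, supernatant kept. They were preloaded for 1 h with 9 nM [3H]MPP+ in Krebs-phosphate buffer; all buffers contained 1 μM reserpine. Test compound was applied at 0.1 nM–10 μM in triplicate. Release was stopped by vacuum filtration and counted by scintillation. EC50 was derived by nonlinear regression; n=3.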

The test system of test [5] is DAT. To be noted: 100 μM drug; ref Dolan et al. (2018); cited from earlier work.
For the next test, the system named is DAT and SERT. To be noted: HEK-293 cells, uptake inhibition; ref Simmler et al. 2013; 2014; cited from earlier work.
The target of test [6] is T2, SERT. Kind of test: Uptake inhibition of [3H]5-HT in rat brain synaptosomes. In kind it is biochemical.
For test [7], the target named is T4, human DAT (Homo sapiens, UniProt Q01959). Kind of test: Transporter-mediated ionic currents, whole cell patch clamp, HEK-293 human DAT. The settings on record: voltage clamped to −60 mV, 300 nM to 300 μM. It counts as cell-based. Summed up: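 HEK-293 cells stably expressing human DAT were seeded at low density 24 h before recording. Whole-cell voltage clamp was held at −60 mV, with K-gluconate/EGTA pipette solution (pH 7.2) and NaCl/glucose HEPES bath (pH 7.4). Test compound (300 nM–300 μM) was applied by rapid superfusion. Passive holding currents were subtracted, traces low-pass filtered at 100 Hz, and currents normalised to 10 μM endogenous substrate. One-way ANOVA; n=3.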
For orientation: In patch-clamp work, channel activity is measured electrically.

Test [8] concerns extracellular dopamine and 5-HT in nucleus accumbens. Kind of test: In vivo microdialysis in the nucleus accumbens of conscious rats. The settings on record: rat nucleus accumbens dialysate. The method in brief: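 Male Sprague-Dawley rats (300–400 g) were implanted under ketamine/xylazine with a jugular catheter and a nucleus accumbens guide cannula, then recovered ≥1 week. Probes were perfused with Ringer's at 0.6 μL/min, and 20-min dialysates were assayed for dopamine and 5-HT by HPLC-ECD. After three stable baselines, rats received 1 mg/kg i.v. at time zero, then 3 mg/kg at 60 min; controls received saline 1 mL/kg. Data are % of baseline; N=6–7/group; two-way ANOVA, Bonferroni.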

Test [9] deals with T3, DAT. Kind of test: Uptake inhibition of [3H]dopamine in rat brain synaptosomes. In kind it is biochemical. To be noted: for DAT/SERT ratio ([DAT IC50]^−1/[SERT IC50]^−1): synaptosome uptake assays, higher value indicates greater DAT-selectivity.
The next test has as its system motor activity. Kind of test: Motor activity and stereotypy. To be noted: rats, 1 and 3 mg/kg i.v.; for motor activity (forward locomotion): compared to saline. It counts as in vivo, rat. The method in brief:
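Conscious, tethered male Sprague-Dawley rats were acclimated overnight in photobeam arenas and tracked for forward locomotion and stereotypy during microdialysis. Dosing was i.v. via jugular catheter: 1 mg/kg at time zero, then 3 mg/kg 60 min later; saline controls received 1 mL/kg on the same schedule. Data are % of basal preinjection values; N=6–7/group; two-way ANOVA (treatment × time) with Bonferroni tests against saline.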

Test [10] addresses T4, human DAT. Kind of test: Efflux. In kind it is cell-based. The settings on record: HEK-293 human DAT, 10 μM drug, with or without 10 μM monensin.
Test [11] deals with T1, human SERT. Kind of test: Transporter-mediated ionic currents, whole cell patch clamp, HEK-293 human SERT. It counts as cell-based. To be noted: voltage clamped to −60 mV, 300 nM to 300 μM.
For test [12], the target named is T4, human DAT. Kind of test: Uptake inhibition in HEK-293 cells expressing human DAT. It counts as cell-based.
The mark [13] stands for this setting: 3 mg/kg i.v. given 60 min after 1 mg/kg.

The term IC50 denotes the concentration that inhibits the measured activity by half. A higher IC50 goes with lower potency. The EC50 is the concentration giving half of the maximal effect.

T2 sequence (P31652 whole entry): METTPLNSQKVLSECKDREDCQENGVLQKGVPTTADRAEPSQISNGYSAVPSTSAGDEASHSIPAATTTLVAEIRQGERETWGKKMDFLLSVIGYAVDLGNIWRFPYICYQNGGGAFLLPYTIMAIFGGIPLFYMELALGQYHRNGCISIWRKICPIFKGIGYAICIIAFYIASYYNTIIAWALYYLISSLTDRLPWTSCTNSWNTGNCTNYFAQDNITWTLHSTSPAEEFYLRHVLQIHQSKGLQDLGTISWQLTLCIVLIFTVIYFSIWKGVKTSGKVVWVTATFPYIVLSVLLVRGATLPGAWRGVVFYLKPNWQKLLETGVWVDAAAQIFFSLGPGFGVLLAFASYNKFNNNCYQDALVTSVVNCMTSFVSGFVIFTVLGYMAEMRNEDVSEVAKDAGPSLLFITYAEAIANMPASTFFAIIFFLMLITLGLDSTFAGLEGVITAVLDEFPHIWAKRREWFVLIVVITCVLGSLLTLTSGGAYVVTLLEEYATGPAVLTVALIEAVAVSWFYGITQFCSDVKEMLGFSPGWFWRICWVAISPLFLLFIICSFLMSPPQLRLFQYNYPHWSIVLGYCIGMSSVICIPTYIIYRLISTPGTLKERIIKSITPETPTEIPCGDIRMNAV
T4 sequence (Q01959 whole entry, the tested form may be a part): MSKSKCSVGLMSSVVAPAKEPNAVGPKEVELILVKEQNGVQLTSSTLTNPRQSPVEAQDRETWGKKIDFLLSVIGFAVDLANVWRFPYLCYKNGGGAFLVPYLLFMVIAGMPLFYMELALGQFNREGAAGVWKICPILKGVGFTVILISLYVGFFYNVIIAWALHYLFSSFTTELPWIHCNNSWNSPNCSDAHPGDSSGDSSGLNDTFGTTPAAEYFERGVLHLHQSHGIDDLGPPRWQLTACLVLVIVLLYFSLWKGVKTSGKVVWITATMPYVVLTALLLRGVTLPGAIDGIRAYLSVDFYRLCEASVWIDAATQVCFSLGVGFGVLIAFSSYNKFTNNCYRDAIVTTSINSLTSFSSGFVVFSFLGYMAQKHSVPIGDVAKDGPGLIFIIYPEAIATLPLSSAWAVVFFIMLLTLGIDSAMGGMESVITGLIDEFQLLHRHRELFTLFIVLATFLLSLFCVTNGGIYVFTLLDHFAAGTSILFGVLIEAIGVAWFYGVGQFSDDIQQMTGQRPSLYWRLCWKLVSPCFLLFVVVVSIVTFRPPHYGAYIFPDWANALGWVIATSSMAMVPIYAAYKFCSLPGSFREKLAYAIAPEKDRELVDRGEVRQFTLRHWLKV
T3 sequence (P23977 whole entry): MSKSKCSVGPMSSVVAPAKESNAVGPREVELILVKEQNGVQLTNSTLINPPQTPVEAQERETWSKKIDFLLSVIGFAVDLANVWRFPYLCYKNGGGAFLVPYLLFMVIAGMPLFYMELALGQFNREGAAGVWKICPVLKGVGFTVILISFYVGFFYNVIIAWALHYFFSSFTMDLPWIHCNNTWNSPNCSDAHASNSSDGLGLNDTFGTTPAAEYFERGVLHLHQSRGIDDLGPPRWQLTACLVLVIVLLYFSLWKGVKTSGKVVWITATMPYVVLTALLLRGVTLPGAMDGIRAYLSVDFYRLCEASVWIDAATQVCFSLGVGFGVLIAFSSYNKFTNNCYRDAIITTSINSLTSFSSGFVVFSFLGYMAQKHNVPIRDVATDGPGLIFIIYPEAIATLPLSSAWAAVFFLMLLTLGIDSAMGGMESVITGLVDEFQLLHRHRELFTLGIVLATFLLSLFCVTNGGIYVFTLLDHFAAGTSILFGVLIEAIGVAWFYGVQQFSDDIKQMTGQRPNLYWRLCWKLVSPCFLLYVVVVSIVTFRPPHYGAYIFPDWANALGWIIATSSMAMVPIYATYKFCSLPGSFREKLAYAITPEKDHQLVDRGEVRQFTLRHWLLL
T1 sequence (P31645 whole entry): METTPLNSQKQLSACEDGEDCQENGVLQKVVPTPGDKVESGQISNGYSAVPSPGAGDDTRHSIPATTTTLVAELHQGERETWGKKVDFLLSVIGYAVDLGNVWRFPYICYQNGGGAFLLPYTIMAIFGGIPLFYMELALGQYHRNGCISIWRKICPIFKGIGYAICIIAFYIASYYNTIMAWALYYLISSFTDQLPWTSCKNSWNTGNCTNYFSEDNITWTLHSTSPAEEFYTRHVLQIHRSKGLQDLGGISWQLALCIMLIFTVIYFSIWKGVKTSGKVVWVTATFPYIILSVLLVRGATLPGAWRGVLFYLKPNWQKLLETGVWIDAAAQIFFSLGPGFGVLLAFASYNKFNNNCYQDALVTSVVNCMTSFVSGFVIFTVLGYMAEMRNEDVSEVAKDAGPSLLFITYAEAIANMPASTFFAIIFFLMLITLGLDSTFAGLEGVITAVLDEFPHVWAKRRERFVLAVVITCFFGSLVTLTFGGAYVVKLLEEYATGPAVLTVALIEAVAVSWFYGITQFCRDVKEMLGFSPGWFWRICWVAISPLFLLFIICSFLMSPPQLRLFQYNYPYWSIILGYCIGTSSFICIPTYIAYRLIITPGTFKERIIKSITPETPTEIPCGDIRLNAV

For the compound `CCC(NC)C(=O)c1ccc2c(c1)OCO2` (stereo not shown) [butylone, 1-(1,3-Benzodioxol-5-yl)-2-(methylamino)butan-1-one], half-maximal inhibition against human SERT [1] (IC50) was put at 24400 ± 2000 nM. The same compound registered a half-maximal effective concentration (EC50) at SERT [2] of 330 ± 40 nM. Besides, at human SERT [3], the “[3H]5-HT efflux at SERT” value is “evoked [^3H]5-HT efflux at SERT” and the “effect of monensin on drug-evoked [3H]5-HT efflux at SERT” value is reported as “markedly enhanced”. At DAT [4], the “release of [3H]MPP+ at DAT” value was “failed to produce efficacious release”. In addition, the “drug-induced current at DAT as fraction of current induced by dopamine” value in the test with DAT [5] was less than 20%. Besides, the DAT/SERT ratio with DAT and SERT is 2.1. The concentration for half-maximal inhibition (IC50) against SERT [6] was 1430 ± 160 nM. For the same compound, on human DAT [7], the “transporter-mediated currents at DAT” value is “no discernable currents”. In test [8] (1 mg/kg i.v.), the “extracellular 5-HT levels increase” value was determined as 3 fold and the “extracellular dopamine levels above baseline” value was found to be 2 fold. Besides, in [8] (setting [13]), the “extracellular 5-HT levels increase” value is reported as roughly 7 fold and the “extracellular dopamine levels increase” value is listed as “about 3.5 fold”. On DAT [9], the IC50 was 400 ± 20 nM and the “DAT/SERT ratio ([DAT IC50]^−1/[SERT IC50]^−1)” value is reported as 3.6. Further, the “motor activity (forward locomotion)” value with motor activity is “increased motor activity”. Moreover, on human DAT [10], the “[3H]MPP+ efflux at DAT” value was “neither butylone nor pentylone evoked [^3H]MPP^+ efflux at DAT”. On human SERT [11], the SERT-mediated inward currents result is “dose-related induction of SERT-mediated inward currents”. At human DAT [12], the IC50 turned out to be 1440 ± 100 nM.
For the compound `CCCC(NC)C(=O)c1ccc2c(c1)OCO2` (stereo not shown) [pentylone, 1-(1,3-benzodioxol-5-yl)-2-(methylamino)pentan-1-one], half-maximal inhibition on human SERT [1] (IC50) required 11700 ± 500 nM. Also, at SERT [2], the EC50 was 1030 ± 180 nM. The “efficacy of SERT-mediated release” value on SERT [2] (rat brain synaptosomes, [3H]5-HT release) is listed as 48 % of Emax. In addition, on human SERT [3], the “[3H]5-HT efflux at SERT” value is “evoked [^3H]5-HT efflux at SERT” and the “effect of monensin on drug-evoked [3H]5-HT efflux at SERT” value was “markedly enhanced”. Moreover, the “release of [3H]MPP+ at DAT” value on DAT [4] is on record as “failed to produce efficacious release”. In addition, in the test with DAT [5], the “drug-induced current at DAT as fraction of current induced by dopamine” value was less than 20%. The DAT/SERT ratio with DAT and SERT was 6.2. Besides, the IC50 at SERT [6] was 1360 ± 100 nM. The “transporter-mediated currents at DAT” value on human DAT [7] was “no discernable currents”. In test [8] (1 mg/kg i.v.), the “extracellular 5-HT levels increase” value is “no effect” and the “extracellular dopamine levels above baseline” value was 2 fold. In [8] (setting [13]), the “extracellular 5-HT levels increase” value is 3 fold and the “extracellular dopamine levels increase” value is given as “about 3.5 fold”. Also, at DAT [9], the IC50 worked out at 120 ± 10 nM and the “DAT/SERT ratio ([DAT IC50]^−1/[SERT IC50]^−1)” value was 11.4. Also, the “motor activity (forward locomotion)” value in the test with motor activity was “increased motor activity”. Moreover, the “stereotypy (repetitive movements)” value in the test on motor activity (post hoc tests vs saline) was “increased stereotypy”. Also, the “[3H]MPP+ efflux at DAT” value at human DAT [10] was “neither butylone nor pentylone evoked [^3H]MPP^+ efflux at DAT”. For the same compound, at human SERT [11], the SERT-mediated inward currents entry is recorded as “dose-related induction of SERT-mediated inward currents”. The compound also came in with an IC50 against human DAT [12] of 310 ± 70 nM.

Source of the values: paper PMC6476708 (Psychopharmacology, 2018).
